The record followed here is ChEMBL document CHEMBL1137681, “Design, synthesis and characterization of N9/N7-substituted 6-aminopurines as VEGF-R and EGF-R inhibitors” (Eur J Med Chem, 2009).

Experiment [1] deals with Epidermal growth factor receptor (Homo sapiens, UniProt P00533). The experiment in a line: Inhibition of EGFR up to 100 uM. The method in brief: (§1)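 Buffer: HEPES-NaOH pH 7.5, Mg2+/Mn2+, vanadate, DTT, PEG20000, 1% DMSO. Incubated 30 °C for 80 min, stopped with 2% H3PO4, washed, and scintillation-counted. IC50 from 10 concentrations in singlicate.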
For experiment [2], the target named is Receptor tyrosine-protein kinase erbB-2 (Homo sapiens, UniProt P04626). The experiment in a line: Inhibition of ERBB2 up to 100 uM. The method in brief:
as §1

Experiment [3] concerns the target Proto-oncogene tyrosine-protein kinase Src (Homo sapiens, UniProt P12931). The experiment in a line: Inhibition of SRC up to 100 uM.
The target of experiment [4] is Vascular endothelial growth factor receptor 2 (Homo sapiens, UniProt P35968). Put plainly: Inhibition of VEGFR2 up to 100 uM.
Experiment [5] deals with Serine/threonine-protein kinase TBK1 (Homo sapiens) (UniProt Q9UHD2). Put plainly: Inhibition of human TBK1 at 10 uM.
For experiment [6], the target named is Homeodomain-interacting protein kinase 2 (Homo sapiens) (UniProt Q9H2X6). Put plainly: Inhibition of human HIPK2 at 10 uM.
The target of experiment [7] is Serine/threonine-protein kinase PAK 4 (Homo sapiens) (UniProt O96013). Put plainly: Inhibition of human PAK4 at 10 uM.
The target in experiment [8] is Calcium/calmodulin-dependent protein kinase kinase 2 (Homo sapiens) (UniProt Q96RR4). The experiment in a line: Inhibition of human CAMKKbeta at 10 uM.
Experiment [9] addresses Serine/threonine-protein kinase PLK1 (Homo sapiens) (UniProt P53350). The experiment in a line: Inhibition of human okadaic acid sensitive PLK1 at 10 uM.
Experiment [10] addresses Maternal embryonic leucine zipper kinase (Homo sapiens) (UniProt Q14680). Put plainly: Inhibition of human MELK at 10 uM.
In experiment [11] the target is Aurora kinase C (Homo sapiens) (UniProt Q9UQB9). Put plainly: Inhibition of human aurora C at 10 uM.
The target of experiment [12] is Mitogen-activated protein kinase 3 (Homo sapiens) (UniProt P27361). The experiment in a line: Inhibition of human ERK1 at 10 uM.
Experiment [13] deals with Fibroblast growth factor receptor 1 (Homo sapiens) (UniProt P11362). The experiment in a line: Inhibition of human FGFR1 at 10 uM.
Experiment [14] deals with Ephrin type-A receptor 2 (Homo sapiens) (UniProt P29317). Put plainly: Inhibition of human EPHA2 at 10 uM.
Experiment [15] addresses T1, Aurora kinase B (Homo sapiens, UniProt Q96GD4). Put plainly: Inhibition of Aurora B up to 100 uM. The method in brief: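 Buffer was HEPES-NaOH pH 7.5 with MgCl2, MnCl2, vanadate, DTT, PEG20000 and 1% DMSO. Run 80 min at 30 °C, quenched with 2% H3PO4, NaCl-washed, then scintillation-counted. IC50 fitted from 10 concentrations tested once each.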
The subject of experiment [16] is Serine/threonine-protein kinase B-raf (Homo sapiens), P15056 [V600E]. Put plainly: Inhibition of BRAF V600E mutant up to 100 uM.
In experiment [17] the target is Dual specificity mitogen-activated protein kinase kinase 1 (Oryctolagus cuniculus) (UniProt P29678). The experiment in a line: Inhibition of rabbit MKK1 at 10 uM.
The target in experiment [18] is Mitogen-activated protein kinase 8 (Homo sapiens) (UniProt P45983). Put plainly: Inhibition of JNK1alpha1 at 10 uM.
Experiment [19] concerns the target Mitogen-activated protein kinase 14 (Homo sapiens) (UniProt Q16539). Put plainly: Inhibition of SAPK2a at 10 uM.
For experiment [20], the target named is Mitogen-activated protein kinase 13 (Homo sapiens) (UniProt O15264). The experiment in a line: Inhibition of SAPK4 at 10 uM.
For experiment [21], the target named is MAP kinase-activated protein kinase 2 (Homo sapiens) (UniProt P49137). Put plainly: Inhibition of MAPKAP-K2 (delta 1-45) at 10 uM.
The target in experiment [22] is Protein kinase C alpha type (Homo sapiens) (UniProt P17252). The experiment in a line: Inhibition of PKCalpha at 10 uM.
The test system of experiment [23] is Ribosomal protein S6 kinase beta-1 (Homo sapiens), P23443 [T412E]. The experiment in a line: Inhibition of S6K1 T412E mutant at 10 uM.
The target in experiment [24] is Proto-oncogene tyrosine-protein kinase LCK (Mus musculus) (UniProt P06240). The experiment in a line: Inhibition of mouse LCK at 10 uM.
Experiment [25] has as its target Cyclin-dependent kinase 2 (Homo sapiens) (UniProt P24941). The experiment in a line: Inhibition of CDK2/cyclin A at 10 uM.
In experiment [26] the target is Dual specificity tyrosine-phosphorylation-regulated kinase 1A (Rattus norvegicus) (UniProt Q63470). Put plainly: Inhibition of rat DYRK1a at 10 uM.
Experiment [27] addresses Serine/threonine-protein kinase Nek6 (Homo sapiens) (UniProt Q9HC98). The experiment in a line: Inhibition of NEK6 at 10 uM.
Experiment [28] deals with Serine/threonine-protein kinase N2 (Homo sapiens) (UniProt Q16513). The experiment in a line: Inhibition of PRK2 at 10 uM.
For experiment [29], the target named is Serine/threonine-protein kinase pim-2 (Homo sapiens) (UniProt Q9P1W9). Put plainly: Inhibition of PIM2 at 10 uM.
For experiment [30], the target named is Serine/threonine-protein kinase Nek7 (Homo sapiens) (UniProt Q8TDX7). The experiment in a line: Inhibition of NEK7 at 10 uM.
Experiment [31] has as its target MAP kinase-activated protein kinase 3 (Homo sapiens) (UniProt Q16644). The experiment in a line: Inhibition of MAPKAP-K3 at 10 uM.
The target in experiment [32] is SRSF protein kinase 1 (Homo sapiens) (UniProt Q96SB4). The experiment in a line: Inhibition of SRPK1 at 10 uM.
For experiment [33], the target named is T1, Aurora kinase B. Put plainly: Inhibition of Aurora B at 10 uM.
Experiment [34] has as its target MAP/microtubule affinity-regulating kinase 3 (Homo sapiens) (UniProt P27448). The experiment in a line: Inhibition of human MARK3 at 10 uM.
For experiment [35], the target named is Serine/threonine-protein kinase D1 (Homo sapiens) (UniProt Q15139). Put plainly: Inhibition of human PKD1 at 10 uM.
For experiment [36], the target named is Dual specificity tyrosine-phosphorylation-regulated kinase 2 (Homo sapiens) (UniProt Q92630). The experiment in a line: Inhibition of human DYRK2 at 10 uM.
Experiment [37] addresses Serine/threonine-protein kinase B-raf (Homo sapiens, UniProt P15056, V600E). Put plainly: Inhibition of BRAF V600E mutant.

Active and inactive are the calls of the source. The calls are words filed in the database; no cut-off is given here.

T1 sequence (Q96GD4 whole entry): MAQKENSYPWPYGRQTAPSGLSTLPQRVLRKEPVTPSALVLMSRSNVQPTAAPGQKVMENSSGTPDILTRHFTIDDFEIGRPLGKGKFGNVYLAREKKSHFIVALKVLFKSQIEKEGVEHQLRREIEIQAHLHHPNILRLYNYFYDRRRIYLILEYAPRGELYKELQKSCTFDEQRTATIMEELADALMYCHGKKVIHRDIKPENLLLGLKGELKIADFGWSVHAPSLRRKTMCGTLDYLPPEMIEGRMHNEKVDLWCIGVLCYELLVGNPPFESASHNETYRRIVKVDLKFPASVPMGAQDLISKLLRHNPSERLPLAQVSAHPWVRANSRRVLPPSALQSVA
Sequence of Maternal embryonic leucine zipper kinase (Homo sapiens) (Q14680 whole entry, looked up): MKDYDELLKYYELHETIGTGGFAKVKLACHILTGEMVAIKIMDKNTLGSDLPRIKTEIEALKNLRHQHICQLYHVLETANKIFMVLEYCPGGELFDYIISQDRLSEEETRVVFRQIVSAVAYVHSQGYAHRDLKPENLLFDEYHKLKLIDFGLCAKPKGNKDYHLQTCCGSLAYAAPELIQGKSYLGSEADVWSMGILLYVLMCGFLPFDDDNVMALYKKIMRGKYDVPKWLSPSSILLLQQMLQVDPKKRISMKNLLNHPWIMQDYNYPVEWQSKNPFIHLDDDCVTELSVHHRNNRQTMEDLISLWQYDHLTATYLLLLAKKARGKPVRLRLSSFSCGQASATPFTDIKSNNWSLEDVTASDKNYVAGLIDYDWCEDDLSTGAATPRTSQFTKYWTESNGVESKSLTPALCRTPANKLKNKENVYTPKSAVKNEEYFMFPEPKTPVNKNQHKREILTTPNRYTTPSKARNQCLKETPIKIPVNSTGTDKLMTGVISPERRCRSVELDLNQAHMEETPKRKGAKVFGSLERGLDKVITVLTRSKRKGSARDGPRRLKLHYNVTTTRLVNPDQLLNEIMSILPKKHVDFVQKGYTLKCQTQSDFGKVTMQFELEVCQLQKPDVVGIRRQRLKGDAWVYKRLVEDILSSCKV
Sequence of Vascular endothelial growth factor receptor 2 (P35968 whole entry): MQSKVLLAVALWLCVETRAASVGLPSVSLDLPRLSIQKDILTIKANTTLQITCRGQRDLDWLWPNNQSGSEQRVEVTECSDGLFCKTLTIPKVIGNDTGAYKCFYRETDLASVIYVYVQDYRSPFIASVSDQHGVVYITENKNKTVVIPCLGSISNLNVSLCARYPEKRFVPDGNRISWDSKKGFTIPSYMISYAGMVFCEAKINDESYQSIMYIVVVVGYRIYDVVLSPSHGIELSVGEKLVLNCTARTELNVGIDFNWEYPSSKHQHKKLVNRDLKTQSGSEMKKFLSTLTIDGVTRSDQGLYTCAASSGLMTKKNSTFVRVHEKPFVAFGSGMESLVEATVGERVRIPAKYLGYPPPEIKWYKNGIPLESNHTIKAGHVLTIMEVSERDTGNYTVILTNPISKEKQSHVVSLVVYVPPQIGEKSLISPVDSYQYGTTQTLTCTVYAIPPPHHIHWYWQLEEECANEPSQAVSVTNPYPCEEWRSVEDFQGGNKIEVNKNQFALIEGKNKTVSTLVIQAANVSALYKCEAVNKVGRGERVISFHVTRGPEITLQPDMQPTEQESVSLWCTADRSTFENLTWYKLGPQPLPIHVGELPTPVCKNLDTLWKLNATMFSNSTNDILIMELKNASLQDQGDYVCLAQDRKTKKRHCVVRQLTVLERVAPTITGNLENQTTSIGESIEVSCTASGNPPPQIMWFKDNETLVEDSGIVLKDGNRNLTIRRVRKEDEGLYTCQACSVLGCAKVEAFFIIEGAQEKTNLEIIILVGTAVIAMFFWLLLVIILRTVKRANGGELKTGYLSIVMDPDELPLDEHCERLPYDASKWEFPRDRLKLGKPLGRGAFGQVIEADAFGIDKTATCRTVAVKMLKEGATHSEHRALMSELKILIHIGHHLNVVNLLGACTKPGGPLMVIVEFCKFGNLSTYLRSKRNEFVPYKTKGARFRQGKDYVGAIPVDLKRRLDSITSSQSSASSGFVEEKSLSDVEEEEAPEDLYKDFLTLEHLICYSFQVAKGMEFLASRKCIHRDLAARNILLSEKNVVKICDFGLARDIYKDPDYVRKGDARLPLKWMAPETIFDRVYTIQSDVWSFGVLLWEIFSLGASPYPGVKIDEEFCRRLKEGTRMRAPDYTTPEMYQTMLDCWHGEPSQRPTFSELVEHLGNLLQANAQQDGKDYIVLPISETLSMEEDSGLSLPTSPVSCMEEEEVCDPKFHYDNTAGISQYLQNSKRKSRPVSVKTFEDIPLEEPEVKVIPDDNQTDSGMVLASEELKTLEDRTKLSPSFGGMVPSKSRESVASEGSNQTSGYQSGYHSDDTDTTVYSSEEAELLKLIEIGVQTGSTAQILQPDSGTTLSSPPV
Sequence of Mitogen-activated protein kinase 8 (Homo sapiens) (P45983 whole entry): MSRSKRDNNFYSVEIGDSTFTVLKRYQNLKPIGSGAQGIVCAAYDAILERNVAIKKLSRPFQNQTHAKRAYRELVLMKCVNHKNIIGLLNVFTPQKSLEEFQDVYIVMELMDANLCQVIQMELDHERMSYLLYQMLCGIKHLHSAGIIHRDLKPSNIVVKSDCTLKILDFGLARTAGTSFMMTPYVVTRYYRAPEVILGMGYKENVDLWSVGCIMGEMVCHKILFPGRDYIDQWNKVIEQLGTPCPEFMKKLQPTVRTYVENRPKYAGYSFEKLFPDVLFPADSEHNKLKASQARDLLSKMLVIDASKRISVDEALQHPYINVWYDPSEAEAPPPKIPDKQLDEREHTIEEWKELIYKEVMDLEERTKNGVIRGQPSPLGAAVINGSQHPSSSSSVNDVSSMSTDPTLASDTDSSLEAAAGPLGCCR
Sequence of Ephrin type-A receptor 2 (Homo sapiens) (P29317 whole entry): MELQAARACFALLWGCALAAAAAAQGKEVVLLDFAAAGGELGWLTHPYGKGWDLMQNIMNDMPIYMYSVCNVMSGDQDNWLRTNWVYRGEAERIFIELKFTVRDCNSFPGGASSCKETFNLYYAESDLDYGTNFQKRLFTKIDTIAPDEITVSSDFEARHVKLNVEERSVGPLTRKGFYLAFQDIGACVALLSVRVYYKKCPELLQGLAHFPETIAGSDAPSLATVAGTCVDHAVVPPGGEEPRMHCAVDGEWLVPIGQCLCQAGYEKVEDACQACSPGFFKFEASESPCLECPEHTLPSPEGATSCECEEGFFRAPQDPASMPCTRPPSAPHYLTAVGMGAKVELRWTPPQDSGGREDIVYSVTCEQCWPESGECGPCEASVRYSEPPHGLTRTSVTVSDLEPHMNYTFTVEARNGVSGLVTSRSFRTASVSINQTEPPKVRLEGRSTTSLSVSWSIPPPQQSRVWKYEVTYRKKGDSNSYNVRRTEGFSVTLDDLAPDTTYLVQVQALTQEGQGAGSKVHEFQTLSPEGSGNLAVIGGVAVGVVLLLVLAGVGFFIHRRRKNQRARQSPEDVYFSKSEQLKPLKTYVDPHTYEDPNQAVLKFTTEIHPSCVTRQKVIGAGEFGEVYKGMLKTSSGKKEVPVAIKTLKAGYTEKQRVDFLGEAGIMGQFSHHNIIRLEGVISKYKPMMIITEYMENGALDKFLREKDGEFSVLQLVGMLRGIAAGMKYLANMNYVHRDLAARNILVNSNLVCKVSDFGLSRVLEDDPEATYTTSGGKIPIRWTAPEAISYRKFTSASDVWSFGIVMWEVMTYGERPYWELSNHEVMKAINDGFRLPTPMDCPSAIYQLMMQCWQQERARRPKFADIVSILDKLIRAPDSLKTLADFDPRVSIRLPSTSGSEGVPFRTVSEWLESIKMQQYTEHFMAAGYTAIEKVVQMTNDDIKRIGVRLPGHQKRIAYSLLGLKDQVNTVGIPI
Sequence of Mitogen-activated protein kinase 13 (Homo sapiens) (O15264 whole entry): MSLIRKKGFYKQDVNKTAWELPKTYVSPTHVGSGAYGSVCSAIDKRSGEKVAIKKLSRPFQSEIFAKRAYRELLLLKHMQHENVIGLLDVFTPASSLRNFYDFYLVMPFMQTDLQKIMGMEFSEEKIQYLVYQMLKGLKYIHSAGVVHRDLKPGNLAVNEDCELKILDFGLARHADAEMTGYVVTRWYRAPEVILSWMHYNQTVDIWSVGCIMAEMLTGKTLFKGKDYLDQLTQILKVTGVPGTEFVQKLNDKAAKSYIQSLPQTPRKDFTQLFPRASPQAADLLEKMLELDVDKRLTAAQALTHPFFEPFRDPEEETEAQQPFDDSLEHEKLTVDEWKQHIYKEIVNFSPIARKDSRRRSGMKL

Turning to `Nc1ncnc2ncn(CC(=O)c3ccccc3)c12`, in experiment [1], the inhibition entry was “inactive”.
As for `Nc1ncnc2c1ncn2CC(=O)c1ccccc1`, the inhibition result in [2], in experiment [3] and in experiment [4] was “inactive” in each case.
For the compound `Nc1ncnc2ncn(CC(=O)c3c[nH]c4ccccc34)c12`, the inhibition result in experiment [5], in experiment [6], in experiment [7], in experiment [8], in experiment [9] and in experiment [10] was “inactive” throughout. In addition, the inhibition result (in experiment [11]; in experiment [12]; in experiment [13]; in experiment [14]; at Aurora kinase B [15]; in experiment [16]) was “inactive” throughout. In addition, the inhibition result in [17], in [18], in [19], in experiment [20], in experiment [21] and in experiment [22] was “inactive” throughout. Moreover, the inhibition result in experiment [23], in [24], in experiment [25], in [26], in [27] and in experiment [28] was “inactive” each time. The inhibition entry (in experiment [29]; in experiment [30]; in experiment [31]; in experiment [32]; at Aurora kinase B [33]; in [34]) was “inactive” throughout. Moreover, the inhibition result in experiment [35] and in experiment [36] was “inactive” each time.
The term IC50 denotes the concentration that inhibits the measured activity by half. In [37], `Nc1ncnc2c1ncn2CC(=O)c1c[nH]c2ccccc12` displayed a half-inhibitory concentration (IC50) of 82 µM.
